Source: PubChem BioAssay
Pf gametocyte = P. falciparum stage V gametocyte viability inhibition; P. falciparum stage V gametocytes, ATP luminescence, 24 h; inhibition, % at 10.9 µM; 150,000 compounds, 0.065% hits; AID 743093;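 active = inhibition above the mean plus 3 SD of compounds within the control limits, set per campaign, cut at about 38% in these data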;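 also: 0% = DMSO wells and 100% = medium only without gametocytes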
ROMK mod = modulators of human ROMK potassium channel | P48048 | Tet-inducible ROMK, thallium flux fluorescence; actives lie on both sides | B-score at 10 µM | 130,000 compounds, 2% hits;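 active = signal ratio slope over the read window, or its plate-corrected B-score, at least 3 SD from the plate mean, either direction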;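 also: B-score of the F/F0 ratio slope over 7 to 12 s after thallium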
Target sequence (P48048 whole entry, looked up): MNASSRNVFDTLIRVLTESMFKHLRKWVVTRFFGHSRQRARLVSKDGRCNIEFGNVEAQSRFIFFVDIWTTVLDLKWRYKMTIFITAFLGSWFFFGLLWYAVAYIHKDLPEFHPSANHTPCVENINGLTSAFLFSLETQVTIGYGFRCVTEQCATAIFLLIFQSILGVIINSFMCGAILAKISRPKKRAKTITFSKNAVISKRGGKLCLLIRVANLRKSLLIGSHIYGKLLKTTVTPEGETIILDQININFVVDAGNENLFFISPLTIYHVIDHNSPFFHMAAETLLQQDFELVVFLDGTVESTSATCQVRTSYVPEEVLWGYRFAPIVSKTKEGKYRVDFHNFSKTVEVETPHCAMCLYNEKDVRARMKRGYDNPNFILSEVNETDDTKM
Biofilm kill mix = mixture kills Candida albicans biofilm cells. AID 1242. C. albicans biofilm persisters + clotrimazole, fluorescence viability; primary screen in compound mixtures of four per well. inhibition, % at 7.6 µM. 120,000 compounds, 0.02% hits;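 active = inhibition above 30.3% in the primary screen of four-compound pools, then above 30% when the compound was retested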;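 also: compounds exposed to preformed 24 h biofilms for 48 h; 0% = untreated biofilm control and 100% = clotrimazole plus chlorhexidine kill blank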
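Test system: C. albicans biofilms. Buffer or medium: RPMI/MOPS medium, pH 7.0. Timing: 48 h compound exposure at 37 °C. Technique: Alamar Blue fluorescence. Evaluation: percent inhibition of biofilm viability.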
ROMK hit retest = confirmation of human ROMK potassium channel modulators; 3,000 compounds, 54% hits; AID 1917; ROMK thallium flux, fluorescence ratio; stronger effect = lower value; normalized thallium flux (F/F0 slope) at 10 µM; shares compounds with ROMK mod;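 active = Flux at 10 µM at least 3 SD below or above vehicle control mean in one or both replicates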
* hit, by the source's call. Shown is part of a subset that was picked to be rich in hits.

For CCCN1Cc2cccc(C(=O)N3CCN(c4cc(Cl)ccc4C)CC3)c2C1=O the results were ROMK hit retest inconclusive.
`O=C(O)c1cccc(N/N=C/c2cc(Br)cc(Br)c2O)c1` gave Pf gametocyte 3.2, ROMK mod -0.00617 and Biofilm kill mix 9.7.
CC(C)(C)C(=O)Cn1c(=N)n(Cc2ccccc2)c2ccccc21 was read as ROMK hit retest 0.0472*.
COc1ccc(C(=O)CSc2nnc(-c3cc(C)cc(C)c3)o2)cc1 was read as Pf gametocyte 6.5.
Screening CC(C)COc1ccc(C(=O)N2C(=O)c3ccc(N)cc3C2=O)cc1 returned Pf gametocyte 11.6 and Biofilm kill mix 8.2.
COc1ccc(-c2c[n+](CC(=O)OC3CC(C)CCC3C(C)C)c3n2CCC3)cc1 (stereo not drawn) was read as Pf gametocyte -35.9, Biofilm kill mix 17.6 and ROMK hit retest 0.0507*.
Screening Cc1nn(CCC#N)c(N)c1C1(O)C(=O)Nc2c(Cl)cc(Cl)cc21 (stereo not drawn) returned Pf gametocyte -6.1 and Biofilm kill mix 29.1.
`CN(C)c1ccc2c3c(ccc(N(C)C)c13)COC2` gave Pf gametocyte -6.2, ROMK mod 1.12 and Biofilm kill mix 14.3.
For Cc1cc2nnc(SCC(=O)N3CCCCC3)n2c(N)n1 the results were Pf gametocyte -38.6, ROMK mod 1.31*, Biofilm kill mix 28.5 and ROMK hit retest 0.0835.
For CN1c2cccc3cccc(c23)N(C)C1(C)C the results were Pf gametocyte -3.8 and ROMK mod -0.0608.
`Cn1nnnc1SCc1ccc(C(=O)Nc2nccs2)cc1` gave Pf gametocyte 1.0.
For COc1ccc(NC(=O)c2cc(-c3ccccc3OC)on2)cc1 the results were Pf gametocyte 2.1 and ROMK mod 1.13.
`Cc1ccc(S(=O)(=O)Nc2ccccc2C(=O)Nc2nc(-c3ccc(F)cc3)cs2)cc1` gave Pf gametocyte 3.0, Biofilm kill mix 13.8 and ROMK hit retest 0.0571*.
O=C(Cn1nnc2ccccc21)N/N=C/c1ccco1 was read as Pf gametocyte 10.1 and Biofilm kill mix 15.0.
`COc1ccc([C@H]2[C@H](C(=O)OC(C)(C)C)N3N=Cc4ccccc4C3C23C(=O)c2ccccc2C3=O)c(OC)c1` (stereo partly drawn) gave Pf gametocyte -7.3, Biofilm kill mix 13.7 and ROMK hit retest 0.0602*.
Cc1ccc(C(=O)N2CCN(C)CC2)cc1[N+](=O)[O-] was read as Pf gametocyte -12.6.
`O=C(COC(=O)/C=C/c1cccs1)Nc1cccc(S(=O)(=O)N2CCCC2)c1` gave Pf gametocyte 8.6, ROMK mod -0.863 and Biofilm kill mix 5.0.
CN=C1S/C(=C/c2cn(CC(=O)OC)c3ccccc23)C(=O)N1C was read as Pf gametocyte 12.4 and Biofilm kill mix 24.4.
CC(C)N(C(=O)COC(=O)[C@@H]1CC(O)CN1S(=O)(=O)c1ccc(C(C)(C)C)cc1)C(C)C (stereo partly drawn) was read as ROMK mod 0.795 and Biofilm kill mix 13.4.
CCC1CCCCN1S(=O)(=O)c1ccc(S(=O)(=O)N(Cc2cccs2)C2CC2)cc1 (stereo not drawn) was read as Pf gametocyte 6.5 and ROMK hit retest inconclusive.
`CC12CCC(C(=O)Nc3cccc4ccccc34)(C1Br)C2(C)C` (stereo not drawn) gave Pf gametocyte -4.0.
COc1cc(/C=N/NS(=O)(=O)c2ccc(C)c([N+](=O)[O-])c2)ccc1O was read as Pf gametocyte -12.1, ROMK mod -0.145 and Biofilm kill mix 17.2.
Cc1ccn(CC(=O)N/N=C/c2cc([N+](=O)[O-])ccc2O)n1 was read as Pf gametocyte -33.2 and Biofilm kill mix 7.4.
For Cc1ccccc1NC(=O)COC(=O)c1ccc(S(C)(=O)=O)c([N+](=O)[O-])c1 the results were Pf gametocyte -20.3, ROMK mod -3.47*, Biofilm kill mix 5.2 and ROMK hit retest inconclusive.
For CSc1cccc(NC(=S)N(CCCN2CCCC(C)C2)Cc2cccs2)c1 (stereo not drawn) the results were Pf gametocyte -16.1, ROMK mod -4.39*, Biofilm kill mix 17.0 and ROMK hit retest 0.0578*.
`CCOC(=O)c1c(CSc2ccccc2)n(C)c2ccc(O)c(CN3CCOCC3)c12` gave ROMK mod -1.6 and Biofilm kill mix 15.0.
For Cc1ccc(S(=O)(=O)N2CCCN(c3nc4cc(C)ccc4cc3C#N)CC2)cc1 the results were Biofilm kill mix 13.9 and ROMK hit retest 0.0741.
`COC(=O)[C@@]1(Cc2ccc(OC)cc2)[C@H]2c3cc(C(=O)N(C)C)n(CCc4ccc(OC)c(Br)c4)c3C[C@H]2CN1C(=O)c1ccccc1` gave ROMK mod -3.85*, Biofilm kill mix 5.4 and ROMK hit retest 0.0648*.
For Clc1ccc(-c2nnc3ccccn23)cc1 the results were Pf gametocyte 3.9 and ROMK mod 0.159.
`Cc1ccccc1-c1cccc([C@@H]2C[C@H]3CN(Cc4cccnc4)C(=O)[C@]34CCCN24)c1` gave ROMK mod -1.28 and Biofilm kill mix 14.6.
For O=C(O)CCC(=O)N1CCN(c2ncccc2C(F)(F)F)CC1 the results were Pf gametocyte -1.9 and Biofilm kill mix 20.2.
O=C1CSC(c2cccnc2)N1c1ccccc1 (stereo not drawn) was read as Pf gametocyte -6.5 and Biofilm kill mix 21.3.
Screening COC(=O)CSc1ncnc2c1sc1nc(-c3ccco3)c3c(c12)CC(C)(C)OC3 returned ROMK mod -0.791.
CCOc1ccc2nc(C)cc(C(=O)O)c2c1 was read as Pf gametocyte -1.5, ROMK mod 1.85* and ROMK hit retest 0.0872.
Screening COc1ccccc1-c1cc(C(=O)N2CCN(c3ccccc3OC)CC2)no1 returned ROMK mod 3.27* and ROMK hit retest 0.0853.
Screening CC(C)Cn1c(N)c(C(=O)COC(=O)c2ccc(F)cc2)c(=O)n(C)c1=O returned Pf gametocyte -35.1, ROMK mod 0.28 and Biofilm kill mix 14.0.
`Cn1nc(Cc2n[nH]c(=S)n2C)c2ccccc2c1=O` gave Pf gametocyte 9.6, ROMK mod -0.0499 and Biofilm kill mix 22.1.
CC(C)NC(=O)/C(C#N)=C/c1ccc(N(C)C)o1 was read as Pf gametocyte 8.1, ROMK mod -7.43*, Biofilm kill mix 15.3 and ROMK hit retest 0.0471*.
For CC(C)NC(=O)c1cc(-c2ccc(Br)cc2)on1 the results were Pf gametocyte 8.9 and ROMK mod 0.665.
Screening COc1cccc(CC(NC(C)=O)C(=O)NC2CCN(c3c(Cc4ccccc4)c(C)nc4ncnn34)CC2)c1 (stereo not drawn) returned ROMK mod -0.738, Biofilm kill mix 15.3 and ROMK hit retest 0.0925.
Screening COCCNc1ccc([N+](=O)[O-])cc1C(=O)Nc1cccc(C)n1 returned Pf gametocyte 6.1, ROMK mod -5.06*, Biofilm kill mix 10.0 and ROMK hit retest 0.0286*.
`Nc1nc(NCCN2CCOCC2)nc(NCc2ccccc2)c1[N+](=O)[O-]` gave Pf gametocyte 19.5 and Biofilm kill mix 20.5.
Screening CC(C)OC(=O)Cn1cc(C#N)c2ccccc21 returned Pf gametocyte 0.2, ROMK mod -8.82*, Biofilm kill mix 8.7 and ROMK hit retest 0.0794.
